# Measurements gathered from unrelated publications.
# Target: Interleukin-1 receptor-associated kinase 1 (IRAK1, Homo sapiens, UniProt P51617)
Compound,test,setting,remaining binding [%]
CCS(=O)(=O)c1cc2cc(C[C@](O)(CC(C)(C)c3ccc(F)cc3C(N)=O)C(F)(F)F)[nH]c2cn1,"cell-free assay, competition with immobilised ligand",1 µM,99
c1cnn2ncc(-c3ccnc(N4CCC45COC5)n3)c2c1,binding,1 µM,76
O=C(c1ccc(Nc2nccc(-c3cc4ccccc4s3)n2)cc1)N1CCC(N2CCCC2)CC1,"binding, competition with immobilised ligand",1 µM,3.2
CN(c1nccc(-c2cnn3ncccc23)n1)C1CC1,binding,1 µM,100
COc1ccc2cc(OCC3(C(=O)O)CN(C(=O)c4ccc(F)cc4)C3)ccc2c1,"cell-free assay, competition with immobilised ligand",1 µM,100
CN(CCCC(F)(F)F)c1nccc(-c2cnn3ncccc23)n1,binding,1 µM,100
Cc1nccc(COC(=O)N2C[C@@H]3[C@@H](CNC(=O)c4ccc5[nH]nnc5c4)[C@@H]3C2)n1,"cell-free assay, competition with immobilised ligand",1 µM,81
O=C(c1ccc(Nc2ncc(Cl)c(-c3cc4ccccc4s3)n2)cc1)N1CCC(N2CCCC2)CC1,"binding, competition with immobilised ligand",1 µM,0
Cc1c(NC(=O)c2cc(C(N)=O)nc3cc(F)ccc23)c(C(F)(F)F)nn1Cc1ccc(C(C)(C)C)cc1,"cell-free assay, competition with immobilised ligand",1 µM,100
CCN1CCN(Cc2ccc(C(=O)Nc3ccc(C)c(Oc4ccc5c(c4)CC(=O)N5)c3)cc2C(F)(F)F)CC1,"binding, competition with immobilised ligand",1 µM,100
C=CC(=O)N1CCC(C(=O)NCC(=O)N2CCN(c3nc(-c4cnc(N)nc4C(F)F)nc(N4CCOCC4)n3)CC2)CC1,"binding, competition with immobilised ligand",1 µM,100
O=S(=O)(NC1CCC(c2cc(F)ccc2F)(S(=O)(=O)c2ccc(Cl)cc2)CC1)C(F)(F)F (stereo not drawn),"cell-free assay, competition with immobilised ligand",1 µM,93
CNC(=O)[C@@H]1CC[C@@H](n2c(-c3ccc4cnccc4c3)nc3ccc(C(=O)NCc4cccc(C(N)=O)c4)cc32)C1,"binding, competition with immobilised ligand",1 µM,100
Cc1cnc(Nc2ccc(C(=O)N3CCC(N4CCCC4)CC3)cc2)nc1-c1cc2ccccc2s1,"binding, competition with immobilised ligand",1 µM,0
CN(c1ccnc(CNc2nc(Nc3ccc4c(c3)CC(=O)N4)ncc2C(F)(F)F)n1)S(C)(=O)=O,"cell-free assay, competition with immobilised ligand",1 µM,13
CC1CCCN1c1nccc(-c2cnn3ncccc23)n1 (stereo not drawn),binding,1 µM,85
COc1cnc(Nc2cccc(S(N)(=O)=O)c2)nc1N1CCN(c2ccccc2)C(=O)C1,"binding, competition with immobilised ligand",1 µM,55
C[C@H]1CCN(c2nccc(-c3cnn4ncccc34)n2)C1,binding,1 µM,100
FC(F)(F)Oc1cccc(-c2cnc3ccc(-c4ccncc4)nn23)c1,"cell-free assay, competition with immobilised ligand",5 µM,10
O=C(NCC1CCOCC1)c1n[nH]cc1NC(=O)c1c(F)cccc1F,"binding, competition with immobilised ligand",1 µM,98
N[C@H]1CCN(c2nccc(-c3cnn4ncccc34)n2)C1,binding,1 µM,90
